The source made the active and inactive calls. No cut-off for these calls is given here. Where a SMILES comes first, the peptide text is derived from it.
How the values were obtained:
Streptococcus pyogenes [1] = assay: Inhibition of Streptococcus pyogenes His-tagged IdeS expressed in Escherichia coli BL21 using IgG1 as substrate at 30 mM incubated for 15 mins prior to substrate addition measured after 20 mins
In short: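 IdeS with tag removed (TEV cleavage, Ni2+ and size-exclusion repurification), stored in PBS. Enzyme preincubated 15 min at room temp with analogue (30 mM stock in 50% DMSO/phosphate pH 7.4) before adding human IgG1. Final IdeS 0.8 μM, analogue at 4.8×10^3 molar excess. 20 min at 37 °C, stopped with iodoacetamide. Triplicates, PBS-for-IdeS controls. Read by SPR as fraction of active IdeS from an IdeS standard curve.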

[2] = target: T1, Streptopain (Streptococcus pyogenes) (UniProt P0C0J0); assay: Inhibition of Streptococcus pyogenes 5448 SpeB using n-bezoyl-proline-phenylalanine-arginine-p-nitroanilide hydrochloride as substrate at 30 mM incubated for 15 mins prior to substrate addition measured after 30 mins by colorimetry
T1 sequence (whole entry): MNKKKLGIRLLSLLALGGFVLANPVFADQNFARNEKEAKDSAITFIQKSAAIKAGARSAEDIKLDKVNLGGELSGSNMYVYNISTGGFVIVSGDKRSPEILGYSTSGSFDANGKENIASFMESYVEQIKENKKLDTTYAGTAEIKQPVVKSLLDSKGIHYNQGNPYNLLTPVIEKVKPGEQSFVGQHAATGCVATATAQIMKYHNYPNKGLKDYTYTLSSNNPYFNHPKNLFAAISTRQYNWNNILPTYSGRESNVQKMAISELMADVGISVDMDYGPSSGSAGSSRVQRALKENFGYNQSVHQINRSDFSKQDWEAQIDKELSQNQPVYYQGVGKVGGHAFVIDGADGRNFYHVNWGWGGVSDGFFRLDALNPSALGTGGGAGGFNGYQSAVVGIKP
In short: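 SpeB purified from S. pyogenes 5448 culture supernatant (ammonium sulfate precipitation, ion exchange), activated with 2 mM DTT 30 min at 37 °C. Activated enzyme preincubated 15 min at room temperature with analogue (30 mM stock in 50% DMSO/phosphate pH 7.4; 4.8×10^3 molar excess over 0.28 μM final SpeB). Then 1 mM BPFA substrate in 0.1 M phosphate pH 6 added; OD405 change recorded. Activity expressed relative to uninhibited enzyme.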

Streptococcus pyogenes [3] = assay: Inhibition of Streptococcus pyogenes His-tagged IdeS expressed in Escherichia coli BL21 using IgG1 as substrate at 30 mM incubated for 15 mins prior to substrate addition measured after 20 mins by SDS-PAGE analysis
In short: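 Tag-free IdeS (TEV-cleaved, repurified) preincubated 15 min at room temp with peptide or analogue (30 mM stock in 50% DMSO/phosphate pH 7.4), then IgG1 substrate added. Final IdeS 0.8 μM with 4.8×10^3 molar excess of compound. 20 min at 37 °C, quenched with iodoacetamide, IgG cleavage products detected by SDS-PAGE. Triplicates plus enzyme-free controls.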

Papain (Carica papaya) = target: T2, Papain (Carica papaya) (UniProt P00784); assay: Inhibition of papaya papain using Nalpa-benzoyl-DL-arginine 4-nitroanilide hydrochloride as substrate at 30 mM incubated for 10 mins prior to substrate addition measured after 2 hrs by colorimetry
T2 sequence (whole entry): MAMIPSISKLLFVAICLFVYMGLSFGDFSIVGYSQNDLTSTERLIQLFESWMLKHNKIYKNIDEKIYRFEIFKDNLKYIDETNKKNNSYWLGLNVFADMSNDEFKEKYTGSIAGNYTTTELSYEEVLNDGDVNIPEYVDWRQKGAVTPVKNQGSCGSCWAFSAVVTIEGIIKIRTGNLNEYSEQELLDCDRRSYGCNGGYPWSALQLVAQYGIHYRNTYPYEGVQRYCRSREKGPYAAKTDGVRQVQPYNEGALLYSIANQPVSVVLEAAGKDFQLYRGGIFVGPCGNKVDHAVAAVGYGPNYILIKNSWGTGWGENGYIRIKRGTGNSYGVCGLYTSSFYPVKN
In short: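 Papain in pH 6.2 phosphate buffer with 1.23 mM EDTA and 1.23 mM DTT, preincubated 10 min at room temp with compound (30 mM stock in 50% DMSO/phosphate pH 6.2). Final papain 0.9 μM, compound at 4.8×10^3 molar excess. Substrate added from 100 mM DMSO stock, 2 h at 37 °C, stopped with acetic acid, Abs405 read. Duplicates on two occasions. Activity relative to no-inhibitor control.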

[4] = Inhibition of Streptococcus pyogenes His-tagged IdeS expressed in Escherichia coli BL21 using IgG1 as substrate by SDS-PAGE analysis
In short: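 Ki by competitive-inhibition fit of initial velocities. 2 μM IdeS with repurified polyclonal IgG at 150, 100, 50, 20 or 10 μM, inhibitor at 5, 2, 0.5 mM or 5, 2.5, 1 mM. Initial cleavage read by non-reducing SDS-PAGE densitometry of IgG, single-cleaved IgG, F(ab')2 and 1/2Fc bands, weighted by mass.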

[5] = Selectivity ratio of Ki for Streptococcus pyogenes IdeS to Ki for papaya papain

Compound | inhibition (Streptococcus pyogenes [1]) | inhibition [2] | inhibition (Streptococcus pyogenes [3]) | inhibition (Papain (Carica papaya)) | Ki [4] [mM] | Ratio Ki [5]
CC(C)C[C@H](N)C(=O)NCC(=O)N1CCC[C@H](N2CCC[C@H]2C(N)=O)C1 | Active | Active |  |  |  | 
NCC(=O)NCC(=O)N1CCC[C@H]1C(=O)N[C@@H](CO)C(=O)O (H-GGPS-OH) |  |  | inactive |  |  | 
CC(C)C[C@H](N)C(=O)N1CCC[C@@H](NCC(N)=O)C1 | Active | inactive |  | inactive | 5.7 | 16
NCC(=O)NCC(=O)O (H-Gly-Gly-OH) | Active |  | inactive |  |  | 
CC(C)C[C@H](N)C(=O)NCC(=O)N1CCC[C@@H](N2CCC[C@H]2C(N)=O)C1 | Active | Active |  | Active |  | 
CC(C)C[C@H](NC(=O)[C@@H](N)CC(C)C)C(=O)N1CCC[C@@H](NCC(N)=O)C1 | Active | inactive |  |  |  | 
CC(C)C[C@H](N)C(=O)N1CCC[C@H](NCC(=O)N2CCC[C@H]2C(N)=O)C1 | Active | inactive |  | Active |  | 
NC(=O)CN[C@H]1CCCNC1 | Active | inactive |  | inactive | 6.7 | 16
CC(C)C[C@H](N)C(=O)NCC(=O)NCC(=O)N1CCC[C@H]1C(=O)O (H-LGGP-OH) | Active |  | inactive |  |  | 
H-PELLGGPS-OH |  |  | inactive |  |  | 
NCC(=O)N1CCC[C@@H](N2CCC[C@H]2C(N)=O)C1 | Active |  |  |  |  | 
NCC(=O)N1CCC[C@H](N2CCC[C@H]2C(N)=O)C1 | Active |  |  |  |  | 
CC(C)[C@H](NC(=O)[C@H](CO)NC(=O)[C@@H]1CCCN1C(=O)CN)C(=O)O (H-GPSV-OH) |  |  | inactive |  |  | 
NC(=O)CN[C@@H]1CCCNC1 | Active | inactive |  | inactive |  | 
CC(C)C[C@H](N)C(=O)N1CCC[C@@H](NCC(=O)N2CCC[C@H]2C(N)=O)C1 | Active | inactive |  |  |  | 
NC(=O)[C@@H]1CCCN1C(=O)CN[C@@H]1CCCNC1 | Active |  |  | Active |  | 
CC(C)C[C@H](NC(=O)[C@@H](N)CC(C)C)C(=O)N1CCC[C@H](NCC(N)=O)C1 | Active | inactive |  |  |  | 
CC(C)C[C@H](N)C(=O)N1CCC[C@H](NCC(N)=O)C1 | Active | inactive |  | inactive |  | 
CCN(CC(N)=O)[C@H]1CCCN(C(=O)[C@H](CC(C)C)NC(=O)[C@@H](N)CC(C)C)C1 | Active | Active |  |  |  | 
NC(=O)[C@@H]1CCCN1C(=O)CN[C@H]1CCCNC1 | Active |  |  |  |  | 
H-LLGGPS-OH |  |  | inactive |  |  | 
CCN(CC(N)=O)[C@@H]1CCCN(C(=O)[C@H](CC(C)C)NC(=O)[C@@H](N)CC(C)C)C1 | Active | Active |  |  |  | 
CC(C)C[C@H](NC(=O)[C@@H](N)CC(C)C)C(=O)NCC(=O)NCC(=O)O (H-LLGG-OH) | Active | Active | inactive |  |  | 
H-ELLGG-OH |  |  | inactive |  |  | 

— ChEMBL document CHEMBL2034923, “3-aminopiperidine-based peptide analogues as the first selective noncovalent inhibitors of the bacterial cysteine protease IdeS” (J Med Chem, 2012)
